Source: ChEMBL document CHEMBL1155547, “New aminopropandiol derivatives as orally available and short-acting calcium-sensing receptor antagonists” (Bioorg Med Chem Lett, 2010)
Calls of active or inactive are those of the source. No cut-off for these calls is given here.

Legend:
[1] = target: T1, Extracellular calcium-sensing receptor (Homo sapiens, UniProt P41180); test: Antagonist activity at human CaSR expressed in rat PC12 cells transfected with zif promoter/luciferase by reporter gene assay; assay type: functional, cell-based, PC-12
T1 sequence (P41180 whole entry): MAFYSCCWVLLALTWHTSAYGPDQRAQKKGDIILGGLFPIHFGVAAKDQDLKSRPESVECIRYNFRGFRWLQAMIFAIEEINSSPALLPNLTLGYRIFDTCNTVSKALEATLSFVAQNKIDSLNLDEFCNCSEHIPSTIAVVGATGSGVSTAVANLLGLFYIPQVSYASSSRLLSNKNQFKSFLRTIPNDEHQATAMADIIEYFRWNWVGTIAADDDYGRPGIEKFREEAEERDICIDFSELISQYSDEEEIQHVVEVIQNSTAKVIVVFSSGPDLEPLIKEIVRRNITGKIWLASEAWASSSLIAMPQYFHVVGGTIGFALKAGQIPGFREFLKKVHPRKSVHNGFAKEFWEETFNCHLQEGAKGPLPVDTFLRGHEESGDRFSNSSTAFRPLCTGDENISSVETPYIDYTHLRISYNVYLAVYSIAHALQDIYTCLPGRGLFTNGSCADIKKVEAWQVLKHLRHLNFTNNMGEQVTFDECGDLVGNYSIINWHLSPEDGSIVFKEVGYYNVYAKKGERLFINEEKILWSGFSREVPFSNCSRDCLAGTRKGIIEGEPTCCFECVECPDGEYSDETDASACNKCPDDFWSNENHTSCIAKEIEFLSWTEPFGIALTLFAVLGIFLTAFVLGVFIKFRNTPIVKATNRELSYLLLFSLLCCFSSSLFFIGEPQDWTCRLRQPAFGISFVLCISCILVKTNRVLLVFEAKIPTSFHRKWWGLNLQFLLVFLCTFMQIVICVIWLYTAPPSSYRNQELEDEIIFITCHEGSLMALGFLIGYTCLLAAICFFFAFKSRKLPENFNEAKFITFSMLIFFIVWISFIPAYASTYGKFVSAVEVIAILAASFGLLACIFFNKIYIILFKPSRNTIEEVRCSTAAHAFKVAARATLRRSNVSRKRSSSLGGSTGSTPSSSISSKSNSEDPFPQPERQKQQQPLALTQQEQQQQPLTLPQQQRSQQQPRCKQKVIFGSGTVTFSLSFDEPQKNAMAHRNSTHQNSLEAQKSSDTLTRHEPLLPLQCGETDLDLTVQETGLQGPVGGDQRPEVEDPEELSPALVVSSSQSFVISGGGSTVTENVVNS
In short: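 Human CaSR antagonism measured by luciferase reporter gene assay in PC12h cells transfected with zif promoter/luciferase and hCaSR plasmids. IC50 values are means of two or more experiments.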

Rattus norvegicus [2] = test: Increase of serum PTH (1-34) level in Sprague-Dawley rat at 100 mg/kg, po after 30 and 60 mins by ELISA relative to NPS 2143; assay type: functional
In short: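 Sprague–Dawley rats (n = 5) were dosed orally at 100 mg/kg. Serum PTH 1–34 rise over basal at 30 and 60 min was measured by rat PTH 1–34 ELISA. The rise was scored against a reference calcilytic given at 100 mg/kg po: ++ >80%, + 50–80%, N.E. <50% of the reference increase.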

[3] = Cmax in rat at 10 mg/kg, po; assay type: ADME, organism-based; design: dose 10 mg/kg, route oral; settings: in vivo
[4] = Tmax in rat at 10 mg/kg, po; assay type: ADME, organism-based; design: dose 10 mg/kg, route oral; settings: in vivo
[5] = Half life in rat at 10 mg/kg, po; assay type: ADME, organism-based; design: dose 10 mg/kg, route oral; settings: in vivo
[6] = Bioavailability in rat at 10 mg/kg, po; assay type: ADME, organism-based; settings: in vivo
Cytochrome P450 2D6 = Cytochrome P450 2D6 (Homo sapiens, UniProt P10635); test: Inhibition of CYP2D6; assay type: ADME
Chain of Cytochrome P450 2D6 (P10635 whole entry): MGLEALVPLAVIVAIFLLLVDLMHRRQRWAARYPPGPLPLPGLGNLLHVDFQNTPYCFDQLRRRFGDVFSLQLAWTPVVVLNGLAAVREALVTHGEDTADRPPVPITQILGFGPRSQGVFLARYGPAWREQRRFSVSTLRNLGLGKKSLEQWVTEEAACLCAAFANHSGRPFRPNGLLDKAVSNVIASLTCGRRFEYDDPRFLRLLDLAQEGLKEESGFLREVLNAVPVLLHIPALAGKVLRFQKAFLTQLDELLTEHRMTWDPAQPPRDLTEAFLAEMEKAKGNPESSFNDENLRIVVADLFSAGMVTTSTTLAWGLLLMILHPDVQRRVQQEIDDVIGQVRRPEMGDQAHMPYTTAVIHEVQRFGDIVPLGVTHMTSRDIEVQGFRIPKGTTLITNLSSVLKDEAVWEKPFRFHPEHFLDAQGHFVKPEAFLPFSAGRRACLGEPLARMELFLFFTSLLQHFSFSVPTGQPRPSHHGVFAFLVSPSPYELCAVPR

Rattus norvegicus [7] = test: Increase of plasma PTH (1-84) level in Sprague-Dawley rat at 10 mg/kg, po after 2 hrs by ELISA
Rattus norvegicus [8] = test: Increase of plasma PTH (1-84) level in Sprague-Dawley rat at 10 mg/kg, po after 30 mins by ELISA
Rattus norvegicus [9] = test: Increase of serum PTH (1-34) level in Sprague-Dawley rat at 100 mg/kg, po after 30 and 60 mins by ELISA; assay type: functional
In short: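 Sprague–Dawley rats (n = 5) were dosed orally at 100 mg/kg. Endogenous PTH 1–34 was measured by rat PTH 1–34 ELISA. The value is the increase over basal level at 30 min and 60 min after dosing.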

Row | SMILES | IC50 [1] [nM] | also measured
1 | CC(C)(Cc1ccc2ccccc2c1)NC[C@@H](O)COC(c1ccccc1)C1CCCCC1 (some centres not stated) | 610 | –
2 | CC(OC[C@H](O)CNC(C)(C)Cc1ccc2ccccc2c1)c1cccc(Cl)c1 (some centres not stated) | 220 | Activity (Rattus norvegicus [2]): <50%
3 | CC(CCOC[C@H](O)CNC(C)(C)Cc1ccc2ccccc2c1)c1ccccc1 (some centres not stated) | 300 | –
4 | C=CC(OC[C@H](O)CNC(C)(C)Cc1ccc2ccccc2c1)c1ccccc1 (some centres not stated) | 210 | –
5 | CC(OC[C@H](O)CNC(C)(C)Cc1ccc2ccccc2c1)c1cccc2ccccc12 (some centres not stated) | 360 | –
6 | CCCC(OC[C@H](O)CNC(C)(C)Cc1ccc2ccccc2c1)c1ccccc1 (some centres not stated) | 150 | –
7 | CC(C)C(OC[C@H](O)CNC(C)(C)Cc1ccc2ccccc2c1)c1ccccc1 (some centres not stated) | 200 | –
8 | CC(OC[C@H](O)CNC(C)(C)Cc1ccc2ccccc2c1)c1ccccn1 (some centres not stated) | 420 | –
9 | CC(OC[C@H](O)CNC(C)(C)Cc1ccc2ccccc2c1)c1ccccc1Cl (some centres not stated) | 140 | Activity (Rattus norvegicus [2]): <50%
10 | Cc1ccccc1[C@@H](OC[C@@H](O)CNC(C)(C)Cc1ccc2ccccc2c1)C1CC1 | 760 | –
11 | CC(C)(Cc1ccc2ccccc2c1)NC[C@@H](O)COC(c1ccccc1)C(C)(C)C (some centres not stated) | 570 | –
12 | Cc1ccccc1C(C)OC[C@H](O)CNC(C)(C)Cc1ccc2ccccc2c1 (some centres not stated) | 200 | Activity (Rattus norvegicus [2]): >80%
13 | Cc1ccccc1[C@@H](OC[C@H](O)CNC(C)(C)Cc1ccc2ccccc2c1)C1CC1 | 83 | –
14 | Cc1ccc(C(C)OC[C@H](O)CNC(C)(C)Cc2ccc3ccccc3c2)cc1 (some centres not stated) | 140 | Activity (Rattus norvegicus [2]): <50%
15 | Cc1ccccc1[C@H](OC[C@@H](O)CNC(C)(C)Cc1ccc2ccccc2c1)C1CC1 | 310 | –
16 | Cc1ccccc1[C@H](OC[C@H](O)CNC(C)(C)Cc1ccc2ccccc2c1)C1CC1 | 23 | Cmax [3]: 300 nM; Tmax [4]: 1 h; half-life [5]: 2 h; bioavailability [6]: 13%; IC50 (Cytochrome P450 2D6): 500 nM; Activity (Rattus norvegicus [7]): inactive; Activity (Rattus norvegicus [8]): Active
17 | CC(C)(Cc1ccc2ccccc2c1)NC[C@@H](O)COC(c1ccccc1)C1CC1 (some centres not stated) | 70 | –
18 | CC(OC[C@H](O)CNC(C)(C)Cc1ccc2ccccc2c1)c1ccc2ccccc2c1 (some centres not stated) | 550 | –

Row | SMILES | IC50 [1] [nM] | also measured
19 | CC(C)(Cc1ccc2ccccc2c1)NC[C@@H](O)COC(c1ccccc1)C1CCC1 (some centres not stated) | 74 | –
20 | CC(COC[C@H](O)CNC(C)(C)Cc1ccc2ccccc2c1)c1ccccc1 (some centres not stated) | 810 | –
21 | COc1ccccc1C(C)OC[C@H](O)CNC(C)(C)Cc1ccc2ccccc2c1 (some centres not stated) | 120 | Activity (Rattus norvegicus [2]): >80%
22 | CCC(OC[C@H](O)CNC(C)(C)Cc1ccc2ccccc2c1)c1ccccc1 (some centres not stated) | 92 | –
23 | CC(OC[C@H](O)CNC(C)(C)Cc1ccc2ccccc2c1)c1ccccc1[N+](=O)[O-] (some centres not stated) | 540 | Activity (Rattus norvegicus [2]): <50%
24 | CC(Cc1ccccc1)OC[C@H](O)CNC(C)(C)Cc1ccc2ccccc2c1 (some centres not stated) | 440 | –
25 | Cc1ccccc1C(OC[C@H](O)CNC(C)(C)Cc1ccc2ccccc2c1)C1CC1 (some centres not stated) | 37 | Activity (Rattus norvegicus [2]): >80%
26 | CC(C)(Cc1ccc2ccccc2c1)NC[C@@H](O)COC(c1ccccc1)C1CCCC1 (some centres not stated) | 200 | –
27 | CC(C)(Cc1ccc2ccccc2c1)NC[C@@H](O)COC(C)(C)c1ccccc1 | 2240 | –
28 | COc1ccccc1C(OC[C@H](O)CNC(C)(C)Cc1ccc2ccccc2c1)C1CC1 (some centres not stated) | – | Activity (Rattus norvegicus [2]): >80%
29 | CC(C)(Cc1ccc2ccccc2c1)NC[C@@H](O)COC(c1ccccc1)c1ccccc1 | 730 | –
30 | CC(C)(Cc1ccc2ccccc2c1)NC[C@@H](O)COC(=O)c1ccccc1 | > 30000 | –
31 | CC(C)(Cc1ccc2ccccc2c1)NC[C@@H](O)COc1cccc(Cl)c1C#N | 26 | Activity (Rattus norvegicus [9]): 10 pg/mL
32 | CC(OC[C@H](O)CNC(C)(C)Cc1ccc2ccccc2c1)c1ccccc1 (some centres not stated) | 220 | –
33 | Cc1cccc(C(C)OC[C@H](O)CNC(C)(C)Cc2ccc3ccccc3c2)c1 (some centres not stated) | 170 | Activity (Rattus norvegicus [2]): 50%
34 | CC(OC[C@H](O)CNC(C)(C)Cc1ccc2ccccc2c1)c1ccccc1C#N (some centres not stated) | 160 | Activity (Rattus norvegicus [2]): 50%
35 | CCCCC(OC[C@H](O)CNC(C)(C)Cc1ccc2ccccc2c1)c1ccccc1 (some centres not stated) | 170 | –
